# According to ChEMBL document CHEMBL1151163, “New chromanone acids with antibacterial activity from Calophyllum brasiliense” (J Nat Prod, 2004):
# Experiments:
# [1] = test system: Staphylococcus epidermidis; test: Antimicrobial activity against Staphylococcus epidermidis ATCC 12228 by doubling dilution method; assay type: functional
# Method in brief: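 Twofold serial (doubling) dilution susceptibility test following a previously published protocol, with chloramphenicol as the positive control.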
# [2] = test system: KB; test: Cytotoxicity against human KB cells; assay type: functional, cell-based
# Method in brief: (§1)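 Cytotoxicity followed previously published protocols. KB cells (HeLa-derived, ATCC CCL 17) used podophyllotoxin as the positive control. Jurkat T helper cells (ATCC TIB 152) used helenalin. Myosarcoma cells used aculeatin A.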
# [3] = test system: Jurkat; test: Cytotoxicity against human Jurkat T cells; assay type: functional, cell-based; method in brief: as §1
# [4] = Cytotoxicity against Myosarcoma cells; assay type: functional, cell-based; method in brief: as §1
MIC [1] [mg/L],Compound,IC50 [2] [mg/L],IC50 [3] [mg/L],IC50 [4] [mg/L]
16,C=C(C)[C@@H]1C[C@@H](CC2(CC=C(C)C)C(=O)C3=C(O)[C@@H](C)[C@@H](C)OC3=C(C(CC(=O)O)c3ccccc3)C2=O)C1(C)C (relative stereo) [BRASILIENSOPHYLLIC ACID A],> 20,> 20,> 20
16,C=C(C)[C@@H]1C[C@@H](CC2(CC=C(C)C)C(=O)C(C(CC(=O)O)c3ccccc3)=C3O[C@H](C)[C@@H](C)C(=O)C3=C2O)C1(C)C (relative stereo) [BRASILIENSOPHYLLIC ACID B],> 20,> 20,> 20
16,C=C(C)[C@@H]1C[C@@H](CC2(CC=C(C)C)C(=O)C3=C(O)[C@@H](C)[C@H](C)OC3=C(C(CC(=O)O)c3ccccc3)C2=O)C1(C)C (relative stereo) [ISOBRASILIENSOPHYLLIC ACID A],> 20,> 20,> 20
16,C=C(C)[C@@H]1C[C@@H](CC2(CC=C(C)C)C(=O)C(C(CC(=O)O)c3ccccc3)=C3O[C@@H](C)[C@@H](C)C(=O)C3=C2O)C1(C)C (relative stereo) [ISOBRASILIENSOPHYLLIC ACID B],> 20,> 20,> 20
,CCCCCCCCCCCCC[C@@H]1C[C@@H](O)C[C@]2(CCC3(C=CC(=O)C=C3)O2)O1 [ACULEATIN A],,,0.3
4,O=C(N[C@H](CO)[C@H](O)c1ccc([N+](=O)[O-])cc1)C(Cl)Cl [CHLORAMPHENICOL],,,
,C=C1C(=O)O[C@@H]2C[C@@H](C)[C@@H]3C=CC(=O)[C@@]3(C)[C@@H](O)[C@H]12 [HELENALIN],,0.03,
,COc1cc([C@@H]2c3cc4c(cc3[C@H](O)[C@H]3COC(=O)[C@H]23)OCO4)cc(OC)c1OC [PODOFILOX],0.005,,
